Data taken from ChEMBL document CHEMBL4411269, “Required Immunoproteasome Subunit Inhibition Profile for Anti-Inflammatory Efficacy and Clinical Candidate KZR-616 ((2 S,3 R)- N-(( S)-3-(Cyclopent-1-en-1-yl)-1-(( R)-2-methyloxiran-2-yl)-1-oxopropan-2-yl)-3-hydroxy-3-(4-methoxyphenyl)-2-(( S)-2-(2-morpholinoacetamido)propanamido)propenamide)” (J Med Chem, 2018).
The source made the active and inactive calls.

What was measured:
[1] = tested on: Mus musculus; assay: In vivo inhibition of LMP7 in Balb/c mouse splenocytes at 5 mg/kg, iv followed by dosing repeat on day 6, 8, 11, 13 and 15 and measured on 1 hr post last dose; type: functional, organism-based
Method in brief: (§1)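 BALB/c mice dosed iv bolus in 10% sulfobutyl ether−β-cyclodextrin/10 mM sodium citrate pH 3.5; tissues taken 1 h after administration. Splenocytes strained and red cells lysed; kidney frozen, then bead-homogenized. Hypotonic lysate (20 mM Tris pH 8, 5 mM EDTA) at 1 mg/mL (spleen) or 5 mg/mL (kidney) run in the ProCISE active-site ELISA. Background-subtracted, protein-normalized activity relative to vehicle animals; n = 3.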

[2] = tested on: PBMC; assay: Cytotoxicity in human PBMC assessed as reduction in cell viability at 500 nM relative to control; type: cell-based; conditions: 0.5 µM
[3] = tested on: PBMC; assay: Antiinflammatory activity in human PBMC assessed as reduction in anti-CD3/CD28 antibody-stimulated IFN-gamma expression at 500 nM preincubated for 1 hr followed by anti-CD3/CD28 antibody stimulation measured after 24 hrs by ELISA; type: functional, cell-based
Method in brief: (§2)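 Healthy-donor PBMC, thawed from cryopreservation, 250 000 cells/well in RPMI 1640/5% FBS. Pretreated 1 h at 37 °C with compound alone or combined (0.1% DMSO final), washed 4 times, then stimulated 24 h with anti-CD3 and anti-CD28 antibodies. TNFα and IFNγ in supernatants by electrochemiluminescent ELISA; expressed relative to DMSO-treated controls (n = 6).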

[4] = Half life in Balb/c mouse at 2 mg/kg, iv; type: ADME, organism-based; conditions: in vivo
Method in brief: (§3)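 Female BALB/c mice aged 7−8 weeks, given 2 mg/kg iv in 25% PEG300/WFI. Cardiac blood taken at 2, 5, 10, 20, 30, 60 and 120 min postdose into sodium heparin and processed to plasma (n = 3/time point). Proteins precipitated with acetonitrile; drug measured by LC−MS/MS. Noncompartmental analysis of mean concentrations at nominal times and target doses.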

[5] = biological target: T1, Proteasome subunit beta type-8 (Homo sapiens) (UniProt P28062); assay: Inhibition of LMP7 in human PBMC at 500 nM by ELISA
T1 sequence (whole entry): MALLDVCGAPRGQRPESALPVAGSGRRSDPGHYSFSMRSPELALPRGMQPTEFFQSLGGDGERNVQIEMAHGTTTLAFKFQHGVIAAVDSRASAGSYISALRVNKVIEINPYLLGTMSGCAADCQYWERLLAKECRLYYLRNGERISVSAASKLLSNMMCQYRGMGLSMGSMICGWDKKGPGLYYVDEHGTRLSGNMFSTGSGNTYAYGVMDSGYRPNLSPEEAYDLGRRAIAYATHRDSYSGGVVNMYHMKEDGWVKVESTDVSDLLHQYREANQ
Method in brief: (§4)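 Cryopreserved healthy-donor human PBMC in RPMI 1640 with 5% heat-inactivated FBS, exposed to compound (0.1% DMSO final) for 1 h at 37 °C, 5% CO2, then washed. Subunit-specific active-site occupancy read by ProCISE: biotinylated active-site probe binding, denaturation, streptavidin capture, subunit-specific antibody and HRP chemiluminescence. Signal normalized to protein and expressed relative to DMSO controls.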

[6] = tested on: PBMC; assay: Antiinflammatory activity in human PBMC assessed as reduction in LPS-stimulated TNF-alpha expression at 500 nM preincubated for 1 hr followed by LPS stimulation measured after 24 hrs by ELISA; type: functional, cell-based
Method in brief: (§5)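 Cryopreserved healthy-donor PBMC in RPMI 1640 with 5% heat-inactivated FBS, 250 000 cells/well. Compound (0.1% DMSO final) for 1 h at 37 °C, 5% CO2, then 4 washes with medium. Stimulated with 1 μg/mL LPS for 24 h; supernatant TNFα, IL-6 and IL-12/23p40 by electrochemiluminescent immunoassay. Mean level relative to DMSO controls, n = 6.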

[7] = tested on: Mus musculus; assay: In vivo inhibition of MECL-1 in Balb/c mouse splenocytes at 5 mg/kg, iv followed by dosing repeat on day 6, 8, 11, 13 and 15 and measured on 1 hr post last dose; type: functional, organism-based; method in brief: as §1
[8] = tested on: Mus musculus; assay: In vivo inhibition of LMP2 in Balb/c mouse splenocytes at 5 mg/kg, iv followed by dosing repeat on day 6, 8, 11, 13 and 15 and measured on 1 hr post last dose; type: functional, organism-based; method in brief: as §1
[9] = biological target: T2, Proteasome subunit beta type-10 (Homo sapiens) (UniProt P40306); assay: Inhibition of MECL1 in human PBMC at 500 nM by ELISA; method in brief: as §4
T2 sequence (whole entry): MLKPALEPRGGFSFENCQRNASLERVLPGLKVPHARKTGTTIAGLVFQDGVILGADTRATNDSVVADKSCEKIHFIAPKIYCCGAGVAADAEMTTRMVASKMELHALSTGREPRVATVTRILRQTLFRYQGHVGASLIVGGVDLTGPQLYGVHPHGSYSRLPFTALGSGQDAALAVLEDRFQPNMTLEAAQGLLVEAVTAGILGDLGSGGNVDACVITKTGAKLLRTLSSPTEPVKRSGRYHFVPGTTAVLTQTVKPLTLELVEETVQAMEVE

[10] = Toxicity in Balb/c mouse assessed as change in body weight at 5 mg/kg, iv followed by dosing repeat on day 6, 8, 11, 13 and 15 and measured until day 18; type: organism-based; conditions: in vivo
[11] = tested on: Mus musculus; assay: Antiarthritic activity in type 2 collagen antibody/LPS induced Balb/c mouse assessed as reduction in disease burden at 5 mg/kg, iv followed by dosing repeat on day 6, 8, 11, 13 and 15 and measured until day 18; type: functional, organism-based
Method in brief: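 CAIA in 7−8 week old female BALB/c mice on breeder chow. Induced with 1.75 mg of a 5-antibody anti-type II collagen cocktail iv on day 0, then 25 μg LPS ip on day 3. Dosed as single iv boluses in 10% (w/v) sulfobutyl ether−β-cyclodextrin/10 mM sodium citrate (pH 3.5); vehicle-treated group included.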

[12] = tested on: Mus musculus; assay: In vivo inhibition of proteosome beta 5 in Balb/c mouse kidney at 5 mg/kg, iv followed by dosing repeat on day 6, 8, 11, 13 and 15 and measured on 1 hr post last dose; type: functional, organism-based; method in brief: as §1
[13] = Toxicity in Balb/c mouse assessed as effect on cage-side observations at 5 mg/kg, iv followed by dosing repeat on day 6, 8, 11, 13 and 15 and measured until day 18; type: organism-based; conditions: in vivo
[14] = tested on: PBMC; assay: Antiinflammatory activity in human PBMC assessed as reduction in LPS-stimulated IL-6 expression at 500 nM preincubated for 1 hr followed by LPS stimulation measured after 24 hrs by ELISA; type: functional, cell-based; method in brief: as §5
[15] = Clearance in Balb/c mouse at 2 mg/kg, iv; type: ADME, organism-based; conditions: in vivo; method in brief: as §3
[16] = tested on: PBMC; assay: Antiinflammatory activity in human PBMC assessed as reduction in anti-CD3/CD28 antibody-stimulated TNF-alpha expression at 500 nM preincubated for 1 hr followed by anti-CD3/CD28 antibody stimulation measured after 24 hrs by ELISA; type: functional, cell-based; method in brief: as §2
[17] = biological target: T3, Proteasome subunit beta type-9 (Homo sapiens) (UniProt P28065); conditions: 500 nM
T3 sequence (whole entry): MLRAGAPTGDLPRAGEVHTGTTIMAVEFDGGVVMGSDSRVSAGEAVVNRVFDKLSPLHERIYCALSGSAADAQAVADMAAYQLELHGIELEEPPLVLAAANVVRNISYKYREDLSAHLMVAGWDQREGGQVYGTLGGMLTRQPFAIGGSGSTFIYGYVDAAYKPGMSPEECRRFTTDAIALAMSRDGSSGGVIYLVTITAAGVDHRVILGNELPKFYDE

[18] = tested on: PBMC; assay: Antiinflammatory activity in human PBMC assessed as reduction in LPS-stimulated p40 subunit of […] expression at 500 nM preincubated for 1 hr followed by LPS stimulation measured after 24 hrs by ELISA; type: functional, cell-based; method in brief: as §5

C[C@]1(C(=O)[C@H](Cc2ccccc2)NC(=O)[C@H](CO)NC(=O)c2cccc(=O)[nH]2)CO1
< 7 min: half-life [4]
active: inhibition [1] | inhibition [5] | inhibition [7] | inhibition [8] | inhibition [9] | inhibition [12] | inhibition [17]
Non-Toxic: Activity [10] | Activity [13]
30%: Activity [2]
inactive: Activity [3] | Activity [6] | Activity [11] | Activity [14] | Activity [16] | Activity [18]
> 73 mL/min/kg: clearance [15]
